Compound activity deposited in PubChem BioAssay by The Scripps Research Institute Molecular Screening Center.
In the library only some 2.3% were active in any assay of this set; here they are far more common.
ADAM17 inh: ADAM17 inhibition, QFRET primary screen; hit rate 0.83% among 370,000; P78536; inhibition, % at 6.95 µM; recombinant ADAM17, EDANS/DABCYL FRET peptide cleavage;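 active means inhibition above the mean of compounds lying between control limits plus 3 SD, set per campaign, cut at about 8.5% in these data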;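 further: 0% = DMSO-only wells as the low control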
ADAM10 inh: inhibits human ADAM10 | recombinant ADAM10, EDANS/DABCYL FRET peptide cleavage, 3 h | O14672 | AID 720582 | inhibition, % at 7 µM | hit rate 0.62% among 370,000;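 active means inhibition above a per-campaign cutoff equal to the mean of compounds falling between control-based bounds plus 3 SD, cut at about 20% in these data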;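 further: 0% = DMSO wells while the 100% control is not disclosed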
PLCb3 inh: blocks human PLC-beta3 enzyme activity; inhibition, % at 12.2 µM; hit rate 0.18% among 370,000; AID 720704; Purified PLC-beta3, fluorogenic substrate, fluorescence;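 further: 0% = median of compound wells on plate and 100% = full blocker control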
Tb MetRS inh: Trypanosoma brucei MetRS inhibition; purified T. brucei MetRS, ATP depletion, Kinase-Glo luminescence; inhibition, % at 11.9 µM; hit rate 0.4% among 360,000; AID 624268;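 active means inhibition above a per-plate cutoff of the control wells' mean inhibition plus 3 SD, cut at about 5.5% in these data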;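 further: 0% = DMSO wells median and 100% = median of wells with control inhibitor compound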
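Material: parasite MetRS enzyme / Replication: singlicate, one well per compound / Signal: luminescence of leftover ATP / Schedule: 2 h aminoacylation at 25 °C after 15 min preincubation / Medium: HEPES-MgCl2-KCl buffer plus DTT, spermine, BSA, pyrophosphatase / Doses: 11.9 µM single point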
PLCg1 inh: blocks human PLC-gamma1 enzyme activity. AID 720700. hit rate 0.84% among 370,000. inhibition, % at 12.2 µM. purified PLC-gamma1, fluorogenic substrate, fluorescence; in the data active means inhibition above about 9.5%
ADAM10 confirm: human ADAM10 inhibition, confirmation. shares compounds with ADAM10 inh. ADAM10 QFRET peptide cleavage, EDANS fluorescence. inhibition, % at 6.95 µM. hit rate 1% among 2,100;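 active means inhibition above about 20% chosen separately for each screening run, limit read from the data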;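 further: 0% = DMSO wells and 100% = marimastat wells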
ADAM17 ctr: ADAM17 inhibition, counter-screen for ADAM10 exosite hits; shares compounds with ADAM10 inh; ADAM17 QFRET peptide cleavage, EDANS fluorescence; inhibition, % at 6.95 µM; hit rate 0.5% among 2,100; AID 743214;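 active means mean triplicate inhibition above the solvent-only control wells' mean plus 3 SD, cut at about 12% in these data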;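 further: 0% = DMSO wells and 100% = marimastat wells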
ADAM10 counter: inhibits human ADAM10 in ADAM17 exosite counter-screen; AID 743256; recombinant ADAM10, EDANS/DABCYL FRET peptide cleavage, 3 h; hit rate 47% among 2,900; shares compounds with ADAM17 inh; inhibition, % at 6.95 µM;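 active means mean inhibition over the triplicate runs exceeds the activity threshold set in the earlier primary screen, cut at about 20% in these data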;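 further: 0% = DMSO wells and 100% = marimastat wells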
ADAM17 confirm: human ADAM17 inhibition, confirmation; shares compounds with ADAM17 inh; recombinant ADAM17, EDANS/DABCYL QFRET peptide cleavage; inhibition, % at 6.95 µM; hit rate 65% among 2,900; AID 743257;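 active means mean inhibition across replicates above the hit cutoff set in the primary screen, cut at about 8.5% in these data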;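 further: 0% = DMSO wells and 100% = marimastat wells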
PLCgamma1 ctr: inhibits human PLC-gamma1 in PLC-beta3 counter-screen; inhibition, % at 12.3 µM; purified PLC-gamma1, fluorogenic substrate, fluorescence; shares compounds with PLCg1 inh; hit rate 3.1% among 3,300; in the data active means inhibition above about 9.5%
PLCb3 confirm: confirmation of human PLC-beta3 inhibitors; shares compounds with PLCg1 inh; purified PLC-beta3, fluorogenic substrate fluorescence; inhibition, % at 12.3 µM; hit rate 1% among 3,300; AID 743261
Active calls of the source: *; . = no result shown. Unless noted, no stated cut-off is given here; in the data, active means inhibition above about 11%; inactive means the rest.

SMILES	ADAM17 inh	ADAM10 inh	PLCb3 inh	Tb MetRS inh	PLCg1 inh	ADAM10 confirm	ADAM17 ctr	ADAM10 counter	ADAM17 confirm	PLCgamma1 ctr	PLCb3 confirm
COc1ccc(CCNC(=O)c2ccc([N+](=O)[O-])cc2Cl)cc1OC	-6	-1	-6	-8	-1	.	.	.	.	.	.
Cc1ccc(CNC(=O)N[C@@H](Cc2ccccc2)C(=O)O)cc1	-2	-10	-8	0	-5	.	.	.	.	.	.
COc1ccccc1NC(=O)CNC(c1ccccc1)c1ccccc1	9.0*	29*	-3	0	13*	1	1	20*	11*	-3	-7
Cc1ccc(S(=O)(=O)N2CCN(CC(=O)NC3CCCc4ccccc43)CC2)c(C)c1 (configuration not stated)	2	2	1	-1	3	.	.	.	.	.	.
OC(c1ccccc1)(c1ccccc1)C1CCN(CCCOc2ccc(OC(F)(F)F)cc2)CC1	3	5	7	.	1	.	.	.	.	.	.
Cc1cccc(N(CC(=O)NC(C)(C)C)C(=O)CS(=O)CC(=O)Nc2ccc3c(c2)OCO3)c1 (configuration not stated)	-1	-10	1	0	4	.	.	.	.	.	.
CC(C)CC(COCc1cccc(C(F)(F)F)c1)N1CCN(C(=O)c2cccc(C(F)(F)F)c2)CCC1=O (configuration not stated)	7	21*	5	0	9.6*	3	0	.	.	1	2
CC1CCCCN1C(=O)N[C@@H](Cc1ccccc1)C(=O)O (some centres not stated)	-5	-5	1	0	4	.	.	.	.	.	.
CC(C)C1S/C(=N/N=C/c2cccs2)NC1=O (configuration not stated)	9.4*	29*	11	-1	13*	1	0	8	5	-2	-3
C[C@@H]1CCCCO[C@@H](CN(C)S(=O)(=O)c2ccccc2)[C@@H](C)CN([C@H](C)CO)C(=O)c2cc(NS(=O)(=O)c3ccc(F)cc3)ccc2O1	17*	27*	8	0	17*	4	0	28*	15*	-2	-6
COc1ccc(OC)c(NC(=O)CSc2ccc3nnc(-c4cccnc4)n3n2)c1	-3	-11	-5	0	-1	.	.	.	.	.	.
CC(C)(CN1CCCC1)NS(=O)(=O)c1ccc(Cl)cc1	1	-2	-4	-1	0	.	.	.	.	.	.
C/C(CC(=O)Nc1ccc(N(C)C)cc1)=N\NC(=O)c1ccc([N+](=O)[O-])cc1	-1	3	-7	-1	0	.	.	.	.	.	.
NS(=O)(=O)c1cccc(NC(=O)CCSc2ccccc2Cl)c1	-1	-9	-3	0	1	.	.	.	.	.	.
CCNC(=S)NNC(=O)c1csc(C)c1	-4	3	8	0	-1	.	.	.	.	.	.
O=C(CSc1ccc(Cl)cc1Cl)N1CCC(c2nc3ccccc3s2)CC1	12*	21*	-4	1	11*	11	4	18	13*	-4	-9
O=C(/C=C/c1ccc(O)c(O)c1)c1ccc(S(=O)(=O)N2CCCCCC2)cc1	18*	34*	7	1	11*	6	2	27*	17*	-1	-2
COc1cccc(NC(=O)C(Sc2nnc(-c3ccncc3)n2-c2ccc(Cl)cc2)c2ccccc2)c1 (configuration not stated)	14*	38*	4	0	11*	9	3	30*	16*	0	-1
CC(C)C(NC(=O)c1ccccc1)C(=O)OCC(=O)N1CCCCC1 (configuration not stated)	8	2	2	0	8	.	.	.	.	.	.
O=C(NC(=S)Nc1ccc(S(=O)(=O)Nc2nccs2)cc1)c1ccc(F)c(F)c1	11*	24*	10	0	14*	4	1	12	6	-5	-10
Cc1ccc(Cn2nnc3c(=O)[nH]c(C4CCN(S(=O)(=O)c5ccc(F)cc5)CC4)nc32)cc1	6	21*	0	-1	9.8*	1	1	.	.	-3	-3
O=C(O)c1ccccc1NS(=O)(=O)c1ccc(NNC(=S)Nc2ccc(OC(F)F)cc2)c([N+](=O)[O-])c1	11*	24*	4	0	14*	0	0	19	12*	17*	-15
CC(C)(C)c1ccc(S(=O)(=O)Nc2ccc(C(O)(C(F)(F)F)C(F)(F)F)cc2)cc1	27*	62*	6	0	13*	3	1	54*	31*	-3	-8
CCC1CO/C(=C(\C(Cl)=C(Cl)Cl)[N+](=O)[O-])N1 (configuration not stated)	13*	33*	8	-1	9.7*	16	5	30*	17*	2	9
O=C(NC(c1ccc2c(c1)OCO2)c1ccccn1)C1CCN(CCOc2ccccc2)CC1 (configuration not stated)	0	-1	2	0	3	.	.	.	.	.	.
SMILES	ADAM17 inh	ADAM10 inh	PLCb3 inh	Tb MetRS inh	PLCg1 inh	ADAM10 confirm	ADAM17 ctr	ADAM10 counter	ADAM17 confirm	PLCgamma1 ctr	PLCb3 confirm
Cc1ccc(Cn2nnc3c(=O)[nH]c(C4CCN(S(=O)(=O)c5cc(C)ccc5C)CC4)nc32)cc1	15*	43*	3	-1	12*	5	3	25*	11*	6	4
N#CC1=C(N)NC(SCc2ccc(Cl)cc2)=C(C#N)C12CCCCC2	7	19	-2	0	2	.	.	.	.	.	.
COCCn1c(SCC(=O)N2CCCC2)nc2c(c1=O)SCC2	7	21*	11*	0	7	6	1	.	.	4	4
C=CCN(C)CC/C=C1\c2ccccc2CSc2ccccc21	-7	-6	-1	0	-1	.	.	.	.	.	.
CCOc1ccc2ccc(OCC)c(/C=N/n3cnnc3)c2c1	-23	-40	-50	-1	-32	.	.	.	.	.	.
Clc1ccccc1CSc1nnc(-c2ccccn2)n1Cc1ccco1	8	21*	1	-1	12*	1	0	.	.	-5	-4
O=C(CCSc1ccccc1Cl)Nc1cccc([N+](=O)[O-])c1	12*	29*	9	0	11*	2	0	24*	12*	6	6
